LMPTP inh: LMPTP (human) inhibition | inhibition, % at 20 µM | P24666 | recombinant LMPTP-A, OMFP fluorogenic substrate, fluorescence intensity | 0.22% of 360,000 active;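 active means compounds that cut the enzyme signal by at least half of the control window in the single-dose screen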;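 further: plate controls were DMSO wells with enzyme plus substrate for no effect and substrate without enzyme for full effect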
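Assay system: LMPTP-A enzyme. Input: 0.625 nM LMPTP-A final. Probe or stimulus: 400 µM OMFP. Compound dosing: single 20 µM dose. Schedule: 50 min dark incubation at room temperature. Detection: fluorescence intensity of OMFP turnover product. Read-out: percent inhibition versus substrate-only and uninhibited controls. Benchmarks: no-enzyme low control, uninhibited high control.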
STEP block: STEP (human) phosphatase inhibition. inhibition, % at 20 µM. 0.25% of 360,000 active. recombinant STEP, OMFP fluorogenic substrate, fluorescence;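 active means inhibition at 20 µM, scaled per plate between control wells, above about 37%, limit read from the data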;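 further: 0% = DMSO with enzyme and substrate and 100% = substrate only without enzyme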
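material = STEP tyrosine phosphatase | reagent = fluorogenic phosphatase substrate OMFP at 25 µM final | doses = single compound dose of 20 µM, 1% DMSO final | schedule = 20 min reaction, room temperature, in the dark | measured by = fluorescence, 480/540 nm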
DNMT1 inh: DNMT1 (human) enzyme inhibition | P26358 | DNMT1 molecular beacon, Hinp1I cleavage, fluorescence | inhibition (reported as % activation of signal), % at 10 µM | 0.83% of 360,000 active; in the data active means inhibition above about 50%
Target sequence (P26358 504-1616 limits assumed): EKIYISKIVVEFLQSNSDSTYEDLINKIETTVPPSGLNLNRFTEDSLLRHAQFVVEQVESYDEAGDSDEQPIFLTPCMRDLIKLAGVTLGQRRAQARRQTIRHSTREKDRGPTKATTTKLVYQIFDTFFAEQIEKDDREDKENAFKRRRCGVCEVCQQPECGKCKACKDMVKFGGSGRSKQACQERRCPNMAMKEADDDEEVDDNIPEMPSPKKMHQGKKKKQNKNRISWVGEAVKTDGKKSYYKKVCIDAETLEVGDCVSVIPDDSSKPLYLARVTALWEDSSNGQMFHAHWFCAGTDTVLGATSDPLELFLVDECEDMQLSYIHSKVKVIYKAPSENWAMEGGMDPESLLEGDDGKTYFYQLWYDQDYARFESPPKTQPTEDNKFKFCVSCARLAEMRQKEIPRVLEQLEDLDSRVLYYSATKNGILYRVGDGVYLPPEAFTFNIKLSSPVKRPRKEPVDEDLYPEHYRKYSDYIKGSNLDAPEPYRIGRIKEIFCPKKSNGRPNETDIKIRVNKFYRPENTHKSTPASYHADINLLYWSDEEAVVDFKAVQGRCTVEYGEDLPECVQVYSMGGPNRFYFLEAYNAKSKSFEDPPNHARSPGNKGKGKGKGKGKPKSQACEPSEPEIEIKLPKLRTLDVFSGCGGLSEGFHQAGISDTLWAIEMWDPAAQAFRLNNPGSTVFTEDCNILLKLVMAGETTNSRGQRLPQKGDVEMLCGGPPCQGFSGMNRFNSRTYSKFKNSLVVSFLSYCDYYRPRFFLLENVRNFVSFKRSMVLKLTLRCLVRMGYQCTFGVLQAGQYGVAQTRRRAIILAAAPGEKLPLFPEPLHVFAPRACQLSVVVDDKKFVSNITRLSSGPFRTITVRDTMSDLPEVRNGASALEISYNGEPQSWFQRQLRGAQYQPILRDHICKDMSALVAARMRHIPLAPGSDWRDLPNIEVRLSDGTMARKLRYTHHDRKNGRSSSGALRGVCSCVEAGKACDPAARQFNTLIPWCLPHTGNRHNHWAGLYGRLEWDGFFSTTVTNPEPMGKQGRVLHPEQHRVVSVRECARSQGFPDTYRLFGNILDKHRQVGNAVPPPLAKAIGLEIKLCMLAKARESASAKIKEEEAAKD
SUMO1-SIM PPI: SUMO1-SIM interaction modulation; P63165; SUMO1 binding to a labelled peptide, TR-FRET, 1 h; inhibition, % at 20 µM; 0.33% of 360,000 active; AID 602429; in the data active means inhibition above about 37%
Scp1 inh: inhibitors of human Scp-1 phosphatase; Q9GZU7; 0.88% of 340,000 active; Recombinant Scp1, phosphopeptide, malachite green phosphate absorbance; inhibition, % at 20 µM; AID 493091;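 active means inhibition above about 50% at 20 µM, limit read from the data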;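 further: plate controls were DMSO wells with enzyme for no effect and wells lacking enzyme for full effect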
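Times: enzyme reaction 45 min at room temperature, colour 5 min, stabilisation 30 min. Material: SCP-1 catalytic fragment, aa 76-261. Medium: Acidic Tris acetate buffer with magnesium and detergent. Signal: colorimetric free-phosphate detection, absorbance 630 nm. Read-out basis: % inhibition of SCP-1 phosphate liberation. Reagent: Phosphorylated 17-residue peptide substrate.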
Scp-1 conf: confirmation of human Scp-1 phosphatase inhibitors | shares compounds with Scp1 inh | recombinant SCP-1 catalytic domain, phosphate release, malachite green absorbance | inhibition, % at 20 µM | 61% of 2,500 active;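 further: plate controls were DMSO with enzyme for no effect and buffer wells lacking enzyme for full effect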
Scp-1 MG ctr: counter-screen for Scp-1 inhibitors: colorimetric interference; apparent inhibition (interference), % at 20 µM; Colorimetric interference counterscreen, malachite green absorbance 630 nm; shares compounds with Scp1 inh; 2,500 tested, under 10 active; AID 540313;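 further: compounds added after enzyme reaction finished so only phosphate colour detection is probed; plate controls were DMSO wells with completed Scp-1 reaction for no effect and substrate wells lacking enzyme for full effect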
Scp-1 Tm shift: validation of human Scp-1 inhibitors by thermal shift binding. AID 540329. shares compounds with Scp1 inh. 25% of 1,500 active. thermal shift relative to vanadate control, % at 40 µM. Recombinant SCP1, Sypro Orange thermal shift Tm;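 active means substances whose mean melting-temperature shift, as a percentage of the reference inhibitor's shift, reaches about 5.3%, limit read from the data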;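 further: 0% = Tm of DMSO wells and 100% = Tm with sodium orthovanadate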
An asterisk follows results filed as active; nt = not tested or not shown. In the library only some 1.7% were active in any assay of this set; here they are far more common.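 How the source made its calls, unless noted: active means inhibition of at least 30% at 20 µM; inactive means the rest.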

SMILES	LMPTP inh	STEP block	DNMT1 inh	SUMO1-SIM PPI	Scp1 inh	Scp-1 conf	Scp-1 MG ctr	others
O=C(CN1C(=O)/C(=C/c2cccc(Cl)c2)SC1=S)NC1C=CS(=O)(=O)C1 (configuration not stated)	2	1	4	-15	-1	nt	nt
COc1ccc(CCNC(=O)[C@H](CC(C)C)NC(=O)N2CCn3c2nc2ccccc23)cc1OC	0	0	0	-4	-2	nt	nt
CCC1Cc2[nH]c(=S)[nH]c(=O)c2C(c2ccc(Cl)cc2)O1 (configuration not stated)	-1	-1	-2	1	nt	nt	nt
COC(=O)C1=C(COc2ccccc2)NC(=O)NC1c1ccc2ccccc2c1 (configuration not stated)	nt	nt	nt	nt	50*	31*	-14	Scp-1 Tm shift=-33
Cc1ccc2nc(SCC(=O)Nc3ccc(Br)cc3)nc(=O)n2c1	0	2	-3	-2	60*	-24	-19
O=C(O)CN1C(=O)/C(=C\c2cc(Br)ccc2OCc2ccccc2F)SC1=S	4	6	22	16	2	nt	nt
O=C(N/N=C/c1ccncc1)c1ccc(NC(=O)c2ccc(Cl)cc2)cc1	11	21	1	-1	64*	26	-10
Cc1ccccc1CNC(=O)CN1C(=O)c2ccccc2S1(=O)=O	0	0	-2	-1	2	nt	nt
Cc1ccc(C)c(NC(=O)COC(=O)c2c(C)nn(-c3ccccc3)c2C)c1	3	2	0	1	1	nt	nt
Cc1cccc(C)c1NC(=O)C(CCc1ccccc1)N1CCN(C)CC1 (configuration not stated)	-1	nt	nt	2	nt	nt	nt
O=c1[nH]n2c(=O)c3c([nH]c2c1N=Nc1cccc(Cl)c1)CCCC3	5	4	0	5	95*	46*	-18	Scp-1 Tm shift=30*
NC(=O)c1c(NC(=O)C2CC=CCC2C(=O)O)sc2c1CCCCC2 (configuration not stated)	1	38	20	28	58*	71*	-2	Scp-1 Tm shift=0
C[C@H](CO)N1C[C@H](C)[C@@H](CN(C)S(=O)(=O)c2cn(C)cn2)Oc2ccc(NC(=O)Nc3ccc4c(c3)OCO4)cc2C1=O	0	-1	-1	-4	-5	nt	nt
COc1ccc(OCCC(=O)OCC(=O)NCc2ccco2)cc1	3	5	38	4	86*	72*	-5	Scp-1 Tm shift=-12
CCc1ccccc1NC(=O)c1cccc(NC(=O)/C=C/c2ccco2)c1	-1	1	-21	-7	-24	nt	nt
CCCCC1=CC2=C(c3ccco3)C(=O)C(C)(OC(=O)c3ccc(OC)cc3)C(=O)C2=CN1Cc1ccc2c(c1)OCO2 (configuration not stated)	23	1	26	-7	63*	5	0
O=C(Cn1ncc(Cl)c(Cl)c1=O)NC1CCS(=O)(=O)C1 (configuration not stated)	0	1	4	8	88*	69*	-8	Scp-1 Tm shift=-11
O=C(CCNC(=O)c1ccc([N+](=O)[O-])cc1)NNC(=O)c1ccncc1	-2	-1	1	-28	50*	6	-4
CCCOc1cc(N(CC)CC)ccc1/C=C(/C#N)c1nc2ccc(C)cc2[nH]1	9	-33	-1	-59	-8	nt	nt
O=C(CSc1nnc(Nc2ccccc2)s1)NC1CCCC1	0	-2	0	2	-6	nt	nt
CSc1ccccc1NC(=O)c1cc2ncc(Br)cn2n1	2	3	22	-5	60*	50*	-13	Scp-1 Tm shift=-3
O=C(CCCCCNC(=O)c1ccccc1)N/N=C/c1ccccc1O	-2	-3	2	2	-8	nt	nt
Cc1ccc(CSc2nnc(SCC(=O)N/N=C/C=C/c3ccccc3[N+](=O)[O-])s2)cc1	1	4	-1	-4	-5	nt	nt
COc1ccc(NC(=O)COC(=O)c2cc3c(s2)CCC3)cc1	19	32	66*	1	57*	63*	-12	Scp-1 Tm shift=-2
NCCCCC(=O)O	-3	-3	-2	1	54*	-7	-11
SMILES	LMPTP inh	STEP block	DNMT1 inh	SUMO1-SIM PPI	Scp1 inh	Scp-1 conf	Scp-1 MG ctr	others
O=C(O)c1ccc(COc2ccc3c4c(c(=O)oc3c2)CCC4)o1	-2	12	44	1	50*	45*	-6	Scp-1 Tm shift=-4
Cc1ccc(C(=O)CSc2ccc(-c3ccncc3)nn2)cc1	0	5	-2	24	-9	nt	nt
Cc1ccc2nc(SCC(=O)NCc3ccccc3Cl)nc(=O)n2c1	0	-2	5	2	-6	nt	nt
O=C(N/N=C/c1cc([N+](=O)[O-])ccc1O)c1ccc2c(c1)OCCO2	4	6	-3	-12	64*	48*	-6	Scp-1 Tm shift=-3
COc1ccccc1CN1CC(C(=O)NCc2cc(C(C)C)no2)CCC1=O (configuration not stated)	-1	-4	1	5	70*	-8	-10
NS(=O)(=O)c1ccc(NC(=S)Nc2ccc(F)c(F)c2)cc1	-1	-3	2	-4	60*	-2	-11
O=C(O)CCN1C(=O)/C(=C2\C(=O)N(Cc3ccc(F)cc3)c3ccccc32)SC1=S	82*	93*	4	14	88*	61*	-17	Scp-1 Tm shift=8.8*
CCOC(=O)C1=C(C)NC(=O)NC1c1c(OCC(=O)N2CCCCC2)ccc2ccccc12 (configuration not stated)	0	2	5	-4	-5	-8	-9
O=C(CN1C(=O)COc2ccc(S(=O)(=O)N3CCCCCC3)cc21)NCc1ccc(F)cc1	-1	-2	-2	4	15	nt	nt
COc1ccc(NC(=O)C2CC(c3ccccc3O)=NO2)cc1OC (configuration not stated)	-4	-1	-3	2	0	nt	nt
O=C(c1nc2ccc(Cl)cn2c1CN1CCCC1)N1CCc2ccccc2C1	8	-1	14	8	52*	36*	-3	Scp-1 Tm shift=5
O=C(NCCc1ccccc1)C(c1ccccc1F)N(C(=O)c1csnn1)C1CC1 (configuration not stated)	-1	-1	1	0	-6	nt	nt
